According to ChEMBL document CHEMBL3046951, “Volatile constituents from the leaves of Callicarpa japonica Thunb. and their antibacterial activities” (2004):

Assays:
Format in all cases: functional
[1] = tested on: Bacillus cereus; test: Antimicrobial activity against Bacillus cereus ATCC 11778 assessed as growth inhibition rate at 1.2 mg/l after 72 hr by spectrophotometry; conditions: ATCC 11778, 72 h, read-out: GI
In short: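 Pure volatile compounds (>95% purity; 2,4-heptadienal 90%) identified in the leaf extract were tested against B. cereus ATCC 11778 in nutrient broth at 30 °C. The inoculum was grown 24 h, then subcultured (0.1 mL into 9.9 mL) for 18 h. Optical density was read in a Bioscreen C every 24 h for 72 h against a 10% Tween 80 control.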

[2] = tested on: Vibrio parahaemolyticus; test: Antimicrobial activity against Vibrio parahaemolyticus ATCC 33844 assessed as growth inhibition rate at 0.24 mg/l after 72 hr by spectrophotometry; conditions: ATCC 33844, 72 h, read-out: GI
[3] = tested on: Escherichia coli; test: Antimicrobial activity against Escherichia coli O157:H7 ATCC 43894 assessed as growth inhibition rate at 24 mg/l after 72 hr by spectrophotometry; conditions: O157:H7 ATCC 43894, 72 h, read-out: GI
[4] = tested on: Vibrio parahaemolyticus; test: Antimicrobial activity against Vibrio parahaemolyticus ATCC 33844 assessed as growth inhibition rate at 1.2 mg/l after 72 hr by spectrophotometry; conditions: ATCC 33844, 72 h, read-out: GI
In short: (§1)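 Authentic volatiles (>95% purity; 2,4-heptadienal 90%) tested against 18 h subcultures. Growth media: E. coli O157:H7 and S. aureus in tryptic soy broth at 37 °C; L. monocytogenes in tryptic soy broth at 30 °C; V. parahaemolyticus in tryptic soy broth + 3% NaCl at 37 °C; S. typhimurium in nutrient broth at 30 °C. Bioscreen C OD every 24 h for 72 h versus 10% Tween 80 control.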

[5] = tested on: Bacillus cereus; test: Antimicrobial activity against Bacillus cereus ATCC 11778 assessed as growth inhibition rate at 12 mg/l after 72 hr by spectrophotometry; conditions: ATCC 11778, 72 h, read-out: GI
In short: (§2)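 Pure volatile compounds (purity >95%; one at 90%) were tested against B. cereus ATCC 11778. The strain was grown at 30 °C in nutrient broth for 24 h, then subcultured for 18 h. Optical density was read in a Bioscreen C every 24 h for 72 h, with 10% Tween 80 as the control.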

[6] = tested on: Staphylococcus aureus; test: Antimicrobial activity against Staphylococcus aureus ATCC 25923 assessed as growth inhibition rate at 24 mg/l after 72 hr by spectrophotometry; conditions: ATCC 25923, 72 h, read-out: GI
[7] = tested on: Bacillus cereus; test: Antimicrobial activity against Bacillus cereus ATCC 11778 assessed as growth inhibition rate at 0.24 mg/l after 72 hr by spectrophotometry; conditions: ATCC 11778, 72 h, read-out: GI; in short: as §2
[8] = tested on: Vibrio parahaemolyticus; test: Antimicrobial activity against Vibrio parahaemolyticus ATCC 33844 assessed as growth inhibition rate at 12 mg/l after 72 hr by spectrophotometry; conditions: ATCC 33844, 72 h, read-out: GI
[9] = tested on: Listeria monocytogenes; test: Antimicrobial activity against Listeria monocytogenes ATCC 19111 assessed as growth inhibition rate at 24 mg/l after 72 hr by spectrophotometry; conditions: ATCC 19111, 72 h, read-out: GI
In short: (§3)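 L. monocytogenes was grown at 30 °C in tryptic soy broth, subcultured for 18 h, and exposed to pure volatile compounds (>95% purity). Growth was followed by Bioscreen C optical density every 24 h for 72 h against a 10% Tween 80 control.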

[10] = tested on: Staphylococcus aureus; test: Antimicrobial activity against Staphylococcus aureus ATCC 25923 assessed as growth inhibition rate at 12 mg/l after 72 hr by spectrophotometry; conditions: ATCC 25923, 72 h, read-out: GI
[11] = tested on: Staphylococcus aureus; test: Antimicrobial activity against Staphylococcus aureus ATCC 25923 assessed as growth inhibition rate at 0.03 mg/l after 72 hr by spectrophotometry; conditions: ATCC 25923, 72 h, read-out: GI
[12] = tested on: Vibrio parahaemolyticus; test: Antimicrobial activity against Vibrio parahaemolyticus ATCC 33844 assessed as growth inhibition rate at 24 mg/l after 72 hr by spectrophotometry; conditions: ATCC 33844, 72 h, read-out: GI
[13] = tested on: Escherichia coli; test: Antimicrobial activity against Escherichia coli O157:H7 ATCC 43894 assessed as growth inhibition rate at 12 mg/l after 72 hr by spectrophotometry; conditions: O157:H7 ATCC 43894, 72 h, read-out: GI
[14] = tested on: Staphylococcus aureus; test: Antimicrobial activity against Staphylococcus aureus ATCC 25923 assessed as growth inhibition rate at 0.24 mg/l after 72 hr by spectrophotometry; conditions: ATCC 25923, 72 h, read-out: GI
[15] = tested on: Listeria monocytogenes; test: Antimicrobial activity against Listeria monocytogenes ATCC 19111 assessed as growth inhibition rate at 2.4 mg/l after 72 hr by spectrophotometry; conditions: ATCC 19111, 72 h, read-out: GI; in short: as §3
[16] = tested on: Salmonella typhimurium; test: Antimicrobial activity against Salmonella enterica subsp. enterica serovar Typhimurium ATCC 14028 assessed as growth inhibition rate at 0.24 mg/l after 72 hr by spectrophotometry; conditions: ATCC 14028, 72 h, read-out: GI
In short: (§4)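 Salmonella Typhimurium ATCC 14028 grown in nutrient broth at 30 °C, precultured 24 h, then subcultured 1:100 for 18 h before testing. Single volatile compounds (>95% pure) were added. OD was read every 24 h over 72 h in a Bioscreen C, with 10% Tween 80 as the comparison control.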

[17] = tested on: Salmonella typhimurium; test: Antimicrobial activity against Salmonella enterica subsp. enterica serovar Typhimurium ATCC 14028 assessed as growth inhibition rate at 2.4 mg/l after 72 hr by spectrophotometry; conditions: ATCC 14028, 72 h, read-out: GI; in short: as §4
[18] = tested on: Staphylococcus aureus; test: Antimicrobial activity against Staphylococcus aureus ATCC 25923 assessed as growth inhibition rate at 1.2 mg/l after 72 hr by spectrophotometry; conditions: ATCC 25923, 72 h, read-out: GI; in short: as §1
[19] = tested on: Escherichia coli; test: Antimicrobial activity against Escherichia coli O157:H7 ATCC 43894 assessed as growth inhibition rate at 1.2 mg/l after 72 hr by spectrophotometry; conditions: O157:H7 ATCC 43894, 72 h, read-out: GI
[20] = tested on: Bacillus cereus; test: Antimicrobial activity against Bacillus cereus ATCC 11778 assessed as growth inhibition rate at 0.03 mg/l after 72 hr by spectrophotometry; conditions: ATCC 11778, 72 h, read-out: GI; in short: as §2
[21] = tested on: Escherichia coli; test: Antimicrobial activity against Escherichia coli O157:H7 ATCC 43894 assessed as growth inhibition rate at 0.24 mg/l after 72 hr by spectrophotometry; conditions: O157:H7 ATCC 43894, 72 h, read-out: GI
[22] = tested on: Escherichia coli; test: Antimicrobial activity against Escherichia coli O157:H7 ATCC 43894 assessed as growth inhibition rate at 2.4 mg/l after 72 hr by spectrophotometry; conditions: O157:H7 ATCC 43894, 72 h, read-out: GI
[23] = tested on: Staphylococcus aureus; test: Antimicrobial activity against Staphylococcus aureus ATCC 25923 assessed as growth inhibition rate at 2.4 mg/l after 72 hr by spectrophotometry; conditions: ATCC 25923, 72 h, read-out: GI
[24] = tested on: Escherichia coli; test: Antimicrobial activity against Escherichia coli O157:H7 ATCC 43894 assessed as growth inhibition rate at 0.03 mg/l after 72 hr by spectrophotometry; conditions: O157:H7 ATCC 43894, 72 h, read-out: GI
[25] = tested on: Listeria monocytogenes; test: Antimicrobial activity against Listeria monocytogenes ATCC 19111 assessed as growth inhibition rate at 0.03 mg/l after 72 hr by spectrophotometry; conditions: ATCC 19111, 72 h, read-out: GI; in short: as §3
[26] = tested on: Bacillus cereus; test: Antimicrobial activity against Bacillus cereus ATCC 11778 assessed as growth inhibition rate at 24 mg/l after 72 hr by spectrophotometry; conditions: ATCC 11778, 72 h, read-out: GI; in short: as §2
[27] = tested on: Salmonella typhimurium; test: Antimicrobial activity against Salmonella enterica subsp. enterica serovar Typhimurium ATCC 14028 assessed as growth inhibition rate at 0.03 mg/l after 72 hr by spectrophotometry; conditions: ATCC 14028, 72 h, read-out: GI; in short: as §4
[28] = tested on: Listeria monocytogenes; test: Antimicrobial activity against Listeria monocytogenes ATCC 19111 assessed as growth inhibition rate at 12 mg/l after 72 hr by spectrophotometry; conditions: ATCC 19111, 72 h, read-out: GI; in short: as §3
[29] = tested on: Listeria monocytogenes; test: Antimicrobial activity against Listeria monocytogenes ATCC 19111 assessed as growth inhibition rate at 0.24 mg/l after 72 hr by spectrophotometry; conditions: ATCC 19111, 72 h, read-out: GI; in short: as §3
[30] = tested on: Bacillus cereus; test: Antimicrobial activity against Bacillus cereus ATCC 11778 assessed as growth inhibition rate at 2.4 mg/l after 72 hr by spectrophotometry; conditions: ATCC 11778, 72 h, read-out: GI; in short: as §2
[31] = tested on: Vibrio parahaemolyticus; test: Antimicrobial activity against Vibrio parahaemolyticus ATCC 33844 assessed as growth inhibition rate at 0.03 mg/l after 72 hr by spectrophotometry; conditions: ATCC 33844, 72 h, read-out: GI
[32] = tested on: Salmonella typhimurium; test: Antimicrobial activity against Salmonella enterica subsp. enterica serovar Typhimurium ATCC 14028 assessed as growth inhibition rate at 12 mg/l after 72 hr by spectrophotometry; conditions: ATCC 14028, 72 h, read-out: GI; in short: as §4
[33] = tested on: Vibrio parahaemolyticus; test: Antimicrobial activity against Vibrio parahaemolyticus ATCC 33844 assessed as growth inhibition rate at 2.4 mg/l after 72 hr by spectrophotometry; conditions: ATCC 33844, 72 h, read-out: GI
[34] = tested on: Listeria monocytogenes; test: Antimicrobial activity against Listeria monocytogenes ATCC 19111 assessed as growth inhibition rate at 1.2 mg/l after 72 hr by spectrophotometry; conditions: ATCC 19111, 72 h, read-out: GI; in short: as §1
[35] = tested on: Salmonella typhimurium; test: Antimicrobial activity against Salmonella enterica subsp. enterica serovar Typhimurium ATCC 14028 assessed as growth inhibition rate at 24 mg/l after 72 hr by spectrophotometry; conditions: ATCC 14028, 72 h, read-out: GI; in short: as §4
[36] = tested on: Salmonella typhimurium; test: Antimicrobial activity against Salmonella enterica subsp. enterica serovar Typhimurium ATCC 14028 assessed as growth inhibition rate at 1.2 mg/l after 72 hr by spectrophotometry; conditions: ATCC 14028, 72 h, read-out: GI; in short: as §1

## C[C@@H]1CC[C@@H]2[C@@H]1[C@H]1[C@@H](CC[C@]2(C)O)C1(C)C [(-)-EPIGLOBULOL]
[1]
  inhibition of growth at 1.2 µg/mL: 13.9%
[2]
  inhibition of growth at 0.24 µg/mL: 11.4%
[3]
  inhibition of growth at 24 µg/mL: 26.3%
[4]
  inhibition of growth at 1.2 µg/mL: 11.1%
[5]
  inhibition of growth at 12 µg/mL: 63.6%
[6]
  inhibition of growth at 24 µg/mL: 99.6%
[7]
  inhibition of growth at 0.24 µg/mL: 8.2%
[8]
  inhibition of growth at 12 µg/mL: 61.2%
[9]
  inhibition of growth at 24 µg/mL: 94.3%
[10]
  inhibition of growth at 12 µg/mL: 99.4%
[11]
  inhibition of growth at 0.03 µg/mL: 1.7%
[12]
  inhibition of growth at 24 µg/mL: 65.8%
[13]
  inhibition of growth at 12 µg/mL: 22.6%
[14]
  inhibition of growth at 0.24 µg/mL: 2.6%
[15]
  inhibition of growth at 2.4 µg/mL: 10.1%
[16]
  inhibition of growth at 0.24 µg/mL: 3.9%
[17]
  inhibition of growth at 2.4 µg/mL: 4.9%
[18]
  inhibition of growth at 1.2 µg/mL: 5.8%
[19]
  inhibition of growth at 1.2 µg/mL: 0.9%
[20]
  inhibition of growth at 0.03 µg/mL: 0.6%
[21]
  inhibition of growth at 0.24 µg/mL: 0.7%
[22]
  inhibition of growth at 2.4 µg/mL: 2.1%
[23]
  inhibition of growth at 2.4 µg/mL: 5.9%
[24]
  inhibition of growth at 0.03 µg/mL: 0.3%
[25]
  inhibition of growth at 0.03 µg/mL: 5.8%
[26]
  inhibition of growth at 24 µg/mL: 95.7%
[27]
  inhibition of growth at 0.03 µg/mL: 2.2%
[28]
  inhibition of growth at 12 µg/mL: 92%
[29]
  inhibition of growth at 0.24 µg/mL: 6.1%
[30]
  inhibition of growth at 2.4 µg/mL: 18.6%
[31]
  inhibition of growth at 0.03 µg/mL: 3.1%
[32]
  inhibition of growth at 12 µg/mL: 39.1%
[33]
  inhibition of growth at 2.4 µg/mL: 11.7%
[34]
  inhibition of growth at 1.2 µg/mL: 8.2%
[35]
  inhibition of growth at 24 µg/mL: 58.1%
[36]
  inhibition of growth at 1.2 µg/mL: 4.4%
